Tests used:
[1] = melting temperature; fluorescence melt of hairpins on a sequencing array, two-state fit, raised by 9.35 °C to match UV melts; conditions: sodium 0.088 M
In short: (§1)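 In 50 mM Na-HEPES pH 8.0 containing 25 mM NaCl, hairpins from the library on a sequenced MiSeq flow cell were imaged for Cy3 fluorescence at 2.5 °C steps up to 60 °C, with Cy3 and quencher oligos annealed. After normalisation to pre-quench Cy3 and to control constructs, two-state fits with bootstrapping gave melting temperature and folding enthalpy. Four replicates were combined by inverse-variance weighting, and fitted temperatures were shifted up by 9.35 °C to match UV melts.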

[2] = folding enthalpy; higher = less favourable; fluorescence melt of hairpins on a sequencing array, two-state fit; conditions: sodium 0.088 M
In short: as §1

GATCCTCCGTAGGATC ((((((....))))))
Tm [1]: 48.5 °C
folding enthalpy [2]: -20.4 kcal/mol

GATCCTCCTAAGGATC ((((((....))))))
Tm [1]: 53.4 °C
folding enthalpy [2]: -37.5 kcal/mol

GATCCTCGCTAGGATC ((((((....))))))
Tm [1]: 51.2 °C
folding enthalpy [2]: -35.6 kcal/mol

GATCCTCGGAGGATC ((((((...))))))
Tm [1]: 51.6 °C
folding enthalpy [2]: -33.5 kcal/mol

GATCCTCTCGAGGATC ((((((....))))))
Tm [1]: 58 °C
folding enthalpy [2]: -42.4 kcal/mol

GATCCTCTGAAGGATC ((((((....))))))
Tm [1]: 51.6 °C
folding enthalpy [2]: -36.8 kcal/mol

GATCCTCTTAGGATC ((((((...))))))
Tm [1]: 55.2 °C
folding enthalpy [2]: -35.3 kcal/mol

GATCCTCTTGAGGATC ((((((....))))))
Tm [1]: 61.3 °C
folding enthalpy [2]: -41 kcal/mol

GATCCTGAATAGGATC ((((((....))))))
Tm [1]: 59 °C
folding enthalpy [2]: -39.2 kcal/mol

GATCCTGACAAGGATC ((((((....))))))
Tm [1]: 63 °C
folding enthalpy [2]: -38 kcal/mol

GATCCTGACGAGGATC ((((((....))))))
Tm [1]: 56.9 °C
folding enthalpy [2]: -36.4 kcal/mol

GATCCTGAGCAGGATC ((((((....))))))
Tm [1]: 52.3 °C
folding enthalpy [2]: -36.9 kcal/mol

GATCCTGAGGAGGATC ((((((....))))))
Tm [1]: 49.2 °C
folding enthalpy [2]: -34 kcal/mol

GATCCTGATAGGATC ((((((...))))))
Tm [1]: 53.2 °C
folding enthalpy [2]: -31.6 kcal/mol

GATCCTGATGAGGATC ((((((....))))))
Tm [1]: 51.1 °C
folding enthalpy [2]: -31.9 kcal/mol

GATCCTGCAGAGGATC ((((((....))))))
Tm [1]: 56 °C
folding enthalpy [2]: -39.5 kcal/mol

GATCCTGGAGAGGATC ((((((....))))))
Tm [1]: 54 °C
folding enthalpy [2]: -34.7 kcal/mol

GATCCTGGCAAGGATC ((((((....))))))
Tm [1]: 63.3 °C
folding enthalpy [2]: -44.6 kcal/mol

GATCCTGGGAAGGATC ((((((....))))))
Tm [1]: 59.7 °C
folding enthalpy [2]: -42.3 kcal/mol

GATCCTGGGAGGATC ((((((...))))))
Tm [1]: 51 °C
folding enthalpy [2]: -33.8 kcal/mol

GATCCTGGTCAGGATC ((((((....))))))
Tm [1]: 55.5 °C
folding enthalpy [2]: -41.8 kcal/mol

GATCCTGTCTAGGATC ((((((....))))))
Tm [1]: 56 °C
folding enthalpy [2]: -39.4 kcal/mol

GATCCTGTTCAGGATC ((((((....))))))
Tm [1]: 56.8 °C
folding enthalpy [2]: -39.1 kcal/mol

GATCCTTCTAAGGATC ((((((....))))))
Tm [1]: 54.4 °C
folding enthalpy [2]: -47.8 kcal/mol

GATCCTTCTAGGATC ((((((...))))))
Tm [1]: 57.1 °C
folding enthalpy [2]: -30.6 kcal/mol

GATCCTTGGCAGGATC ((((((....))))))
Tm [1]: 49.4 °C
folding enthalpy [2]: -35.3 kcal/mol

GATCCTTGGTAGGATC ((((((....))))))
Tm [1]: 51.1 °C
folding enthalpy [2]: -31.6 kcal/mol

GATCCTTGTAGGATC ((((((...))))))
Tm [1]: 55.1 °C
folding enthalpy [2]: -34.4 kcal/mol

GATCCTTGTGAGGATC ((((((....))))))
Tm [1]: 56.1 °C
folding enthalpy [2]: -38 kcal/mol

GATCCTTTACAGGATC ((((((....))))))
Tm [1]: 51.1 °C
folding enthalpy [2]: -51.6 kcal/mol

GATCCTTTATAGGATC ((((((....))))))
Tm [1]: 53.4 °C
folding enthalpy [2]: -40.2 kcal/mol

GATCCTTTGGAGGATC ((((((....))))))
Tm [1]: 53.3 °C
folding enthalpy [2]: -39.5 kcal/mol

GATCCTTTGTAGGATC ((((((....))))))
Tm [1]: 52.6 °C
folding enthalpy [2]: -39.7 kcal/mol

GATCCTTTTCAGGATC ((((((....))))))
Tm [1]: 52.6 °C
folding enthalpy [2]: -32.6 kcal/mol

GATCCTTTTGAGGATC ((((((....))))))
Tm [1]: 54.1 °C
folding enthalpy [2]: -36.9 kcal/mol

GATCGAAAATCGATC ((((((...))))))
Tm [1]: 47.6 °C
folding enthalpy [2]: -29.9 kcal/mol

GATCGAAACCTCGATC ((((((....))))))
Tm [1]: 51.3 °C
folding enthalpy [2]: -39.6 kcal/mol

GATCGAAATATCGATC ((((((....))))))
Tm [1]: 49 °C
folding enthalpy [2]: -32.7 kcal/mol

GATCGAAATTCGATC ((((((...))))))
Tm [1]: 48.9 °C
folding enthalpy [2]: -33.7 kcal/mol

GATCGAACGTCGATC ((((((...))))))
Tm [1]: 49.3 °C
folding enthalpy [2]: -34.9 kcal/mol

GATCGAACTTCGATC ((((((...))))))
Tm [1]: 51 °C
folding enthalpy [2]: -31.3 kcal/mol

GATCGAAGGTTCGATC ((((((....))))))
Tm [1]: 52.1 °C
folding enthalpy [2]: -31.2 kcal/mol

GATCGAATGGTCGATC ((((((....))))))
Tm [1]: 51.4 °C
folding enthalpy [2]: -20.2 kcal/mol

GATCGAATGTCGATC ((((((...))))))
Tm [1]: 50.6 °C
folding enthalpy [2]: -31.5 kcal/mol

GATCGAATTGTCGATC ((((((....))))))
Tm [1]: 50 °C
folding enthalpy [2]: -41.9 kcal/mol

GATCGACACTTCGATC ((((((....))))))
Tm [1]: 53.4 °C
folding enthalpy [2]: -48.6 kcal/mol

GATCGACATGTCGATC ((((((....))))))
Tm [1]: 61.3 °C
folding enthalpy [2]: -41.7 kcal/mol

GATCGACCCGTCGATC ((((((....))))))
Tm [1]: 60.1 °C
folding enthalpy [2]: -47.1 kcal/mol

GATCGACCGCTCGATC ((((((....))))))
Tm [1]: 51.7 °C
folding enthalpy [2]: -45.2 kcal/mol

GATCGACCGGTCGATC ((((((....))))))
Tm [1]: 61.5 °C
folding enthalpy [2]: -51.5 kcal/mol

GATCGACCGTTCGATC ((((((....))))))
Tm [1]: 50.7 °C
folding enthalpy [2]: -46 kcal/mol

GATCGACCTTCGATC ((((((...))))))
Tm [1]: 51 °C
folding enthalpy [2]: -35.6 kcal/mol

GATCGACGAAAGTCAATC (((.(((....))).)))
Tm [1]: 40.3 °C
folding enthalpy [2]: -20.5 kcal/mol

GATCGACGAGTCGATC ((((((....))))))
Tm [1]: 64 °C
folding enthalpy [2]: -45.8 kcal/mol

GATCGACGTCTCGATC ((((((....))))))
Tm [1]: 50 °C
folding enthalpy [2]: -42.3 kcal/mol

GATCGACTCATCGATC ((((((....))))))
Tm [1]: 51.8 °C
folding enthalpy [2]: -41.7 kcal/mol

GATCGACTCCTCGATC ((((((....))))))
Tm [1]: 51.6 °C
folding enthalpy [2]: -38.6 kcal/mol

GATCGACTCTTCGATC ((((((....))))))
Tm [1]: 52.7 °C
folding enthalpy [2]: -39.5 kcal/mol

GATCGACTGCTCGATC ((((((....))))))
Tm [1]: 50.9 °C
folding enthalpy [2]: -43.4 kcal/mol

GATCGACTGTCGATC ((((((...))))))
Tm [1]: 51.4 °C
folding enthalpy [2]: -49 kcal/mol

GATCGACTTCTCGATC ((((((....))))))
Tm [1]: 51.5 °C
folding enthalpy [2]: -41 kcal/mol

GATCGACTTTCGATC ((((((...))))))
Tm [1]: 51.7 °C
folding enthalpy [2]: -22.2 kcal/mol

GATCGAGAACTCGATC ((((((....))))))
Tm [1]: 57 °C
folding enthalpy [2]: -37.6 kcal/mol

GATCGAGAGTTCGATC ((((((....))))))
Tm [1]: 50.5 °C
folding enthalpy [2]: -36.7 kcal/mol

GATCGAGCGATCGATC ((((((....))))))
Tm [1]: 57.5 °C
folding enthalpy [2]: -35.6 kcal/mol

GATCGAGCGTTCGATC ((((((....))))))
Tm [1]: 52.1 °C
folding enthalpy [2]: -45.4 kcal/mol

GATCGAGCTTTCGATC ((((((....))))))
Tm [1]: 52.6 °C
folding enthalpy [2]: -35.1 kcal/mol

GATCGAGGCGTCGATC ((((((....))))))
Tm [1]: 55.1 °C
folding enthalpy [2]: -40.6 kcal/mol

GATCGAGGCTCGATC ((((((...))))))
Tm [1]: 55.5 °C
folding enthalpy [2]: -42.1 kcal/mol

GATCGAGGTATCGATC ((((((....))))))
Tm [1]: 58.7 °C
folding enthalpy [2]: -39.6 kcal/mol

GATCGAGGTCTCGATC ((((((....))))))
Tm [1]: 55.8 °C
folding enthalpy [2]: -38.5 kcal/mol

GATCGAGGTTCGATC ((((((...))))))
Tm [1]: 51.6 °C
folding enthalpy [2]: -38.6 kcal/mol

GATCGAGTTGTCGATC ((((((....))))))
Tm [1]: 52.8 °C
folding enthalpy [2]: -39.4 kcal/mol

GATCGAGTTTCGATC ((((((...))))))
Tm [1]: 53 °C
folding enthalpy [2]: -31.4 kcal/mol

GATCGATACTCGATC ((((((...))))))
Tm [1]: 51.3 °C
folding enthalpy [2]: -41.3 kcal/mol

GATCGATAGATCGATC ((((((....))))))
Tm [1]: 61.1 °C
folding enthalpy [2]: -18.9 kcal/mol

GATCGATAGTCGATC ((((((...))))))
Tm [1]: 48.7 °C
folding enthalpy [2]: -30.3 kcal/mol

GATCGATAGTTCGATC ((((((....))))))
Tm [1]: 50.8 °C
folding enthalpy [2]: -39.3 kcal/mol

GATCGATCATCGATC ((((((...))))))
Tm [1]: 50.5 °C
folding enthalpy [2]: -33.2 kcal/mol

GATCGATCCTTCGATC ((((((....))))))
Tm [1]: 55.5 °C
folding enthalpy [2]: -45.3 kcal/mol

GATCGATCTCTCGATC ((((((....))))))
Tm [1]: 51.4 °C
folding enthalpy [2]: -41.2 kcal/mol

GATCGATTACTCGATC ((((((....))))))
Tm [1]: 51 °C
folding enthalpy [2]: -47.6 kcal/mol

GATCGATTCTCGATC ((((((...))))))
Tm [1]: 53.3 °C
folding enthalpy [2]: -38.8 kcal/mol

GATCGATTGGTCGATC ((((((....))))))
Tm [1]: 53.2 °C
folding enthalpy [2]: -37.6 kcal/mol

GATCGCAATCGCGATC ((((((....))))))
Tm [1]: 67.9 °C
folding enthalpy [2]: -32.2 kcal/mol

GATCGCACACGCGATC ((((((....))))))
Tm [1]: 68.2 °C
folding enthalpy [2]: -38 kcal/mol

GATCGCACGGGCGATC ((((((....))))))
Tm [1]: 67.1 °C
folding enthalpy [2]: -30.9 kcal/mol

GATCGCACTCGCGATC ((((((....))))))
Tm [1]: 68.4 °C
folding enthalpy [2]: -34.7 kcal/mol

GATCGCAGGCGCGATC ((((((....))))))
Tm [1]: 68.3 °C
folding enthalpy [2]: -35.1 kcal/mol

GATCGCATAAGCGATC ((((((....))))))
Tm [1]: 69.2 °C
folding enthalpy [2]: -32.5 kcal/mol

GATCGCCAACGCGATC ((((((....))))))
Tm [1]: 62.9 °C
folding enthalpy [2]: -36.6 kcal/mol

GATCGCCACAGCGATC ((((((....))))))
Tm [1]: 68.8 °C
folding enthalpy [2]: -38.2 kcal/mol

GATCGCCAGAGCGATC ((((((....))))))
Tm [1]: 68.3 °C
folding enthalpy [2]: -37.6 kcal/mol

GATCGCCAGGGCGATC ((((((....))))))
Tm [1]: 68.3 °C
folding enthalpy [2]: -31 kcal/mol

GATCGCCATTGCGATC ((((((....))))))
Tm [1]: 67.5 °C
folding enthalpy [2]: -38 kcal/mol

GATCGCCCAGGCGATC ((((((....))))))
Tm [1]: 68.2 °C
folding enthalpy [2]: -25.1 kcal/mol

Reference: the array DNA melting data of Ke et al. (doi:10.1101/2024.01.08.574731)
